Screens: PubChem BioAssay, The Scripps Research Institute Molecular Screening Center
OXTR potentiator: human OXTR potentiators, primary screen, fluorescence, CHO-OTR cells, Fluo-8 calcium; Oxytocin receptor (Homo sapiens), P30559; Fluo-8 calcium fluorescence, potentiator mode; 0% = oxytocin EC15, 100% = EC100; activation, % at 3 µM; 320,000 compounds, 0.061% hits;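 active means activation above that plate's cutoff, the mean activation of tested compounds plus 3 SD, cut at about 6.6% in these data, passing the limit was not always enough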;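 further: 100% uses oxytocin at 75 nM as the full agonist control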
Target sequence (P30559 whole entry, looked up): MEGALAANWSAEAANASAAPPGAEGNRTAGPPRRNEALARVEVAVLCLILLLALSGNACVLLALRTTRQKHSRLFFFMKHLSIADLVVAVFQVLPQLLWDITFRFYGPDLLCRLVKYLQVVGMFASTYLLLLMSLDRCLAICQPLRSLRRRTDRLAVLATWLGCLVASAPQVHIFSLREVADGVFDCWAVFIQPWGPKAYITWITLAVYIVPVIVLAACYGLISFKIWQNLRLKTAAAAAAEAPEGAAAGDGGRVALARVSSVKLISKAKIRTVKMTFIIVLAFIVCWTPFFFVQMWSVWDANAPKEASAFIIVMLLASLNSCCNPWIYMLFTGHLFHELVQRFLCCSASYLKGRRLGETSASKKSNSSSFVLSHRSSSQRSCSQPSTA
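Replication – single well per compound, singlicate · Assay system – CHO cell line stably expressing human OTR · Timing – 6 min pre-incubation, 100 s read · Measure – normalized max/min fluorescence ratio, % activation · Doses – 3.0 µM, one dose · Detection – Fluo-8 calcium dye fluorescence · Probe or stimulus – oxytocin near EC15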
V1aR counter: agonists of human V1a receptor, primary screen, counter-screen for OXTR agonist project, fluorescence, CHO-V1R cells. Vasopressin V1a receptor (Homo sapiens), P37288. Fluo-8 calcium fluorescence, agonist mode; 0% DMSO, 100% 3 nM vasopressin. activation, % at 3 µM. 320,000 compounds, 0.25% hits. AID 2797, 2010;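 active means activation above the mean activation of all tested compounds plus 3 SD, per screening run, cut at about 20% in these data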;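 further: signal is peak over basal fluorescence ratio across a 100 second FLIPR read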
OXTR agonist: human OXTR agonists, primary screen, fluorescence, CHO-OTR cells, Fluo-8 calcium; activation, % at 3 µM; AID 2435, 2010; Fluo-8 calcium fluorescence; normalized: DMSO 0%, oxytocin 100%; 320,000 compounds, 0.32% hits;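 active means activation above the mean of all tested compounds plus 3 SD, cutoff set per screening run, cut at about 20% in these data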;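 further: peak over basal fluorescence ratio from a 100 s FLIPR kinetic read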
TRPML3 agonist: human TRPML3 channel agonists, primary screen, cell-based, HEK293 TRPML3-YFP, Fluo-8 calcium fluorescence, 3 µM; Mucolipin-3 (Homo sapiens), Q8TDD5; 100% = the carbachol control signal; activation, % at 3 µM; 220,000 compounds, 0.29% hits;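 active means activation above its plate's cutoff, the mean activation of the plate's test wells plus 3 SD, cut at about 12% in these data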;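 further: 0% = DMSO only wells and 100% = carbachol wells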
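Test system: HEK293 cells stably carrying human TRPML3-YFP; Doses: single dose, 3 µM final nominal compound, 0.3% DMSO final; Schedule: dye loading 1 h 37 °C then 30 min ambient, 125 s read; Technique: Fluo-8 calcium fluorescence; Benchmarks: high control carbachol 87 µM, low control DMSO.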
zfTRPN1 agonist: zebrafish TRPN1 channel agonists, primary screen, cell-based, HEK293, calcium fluorescence; 220,000 compounds, 0.18% hits; HEK293 zebrafish TRPN1-YFP, Fluo-8 calcium fluorescence; 100% = response to 87 µM carbachol; activation, % at 3 µM; transient receptor potential cation channel N1 (TRPN1/NompC), Danio rerio; AID 1424, 2008;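 active means activation above its plate's cutoff, the mean activation of test wells on that plate plus 3 SD, cut at about 19% in these data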;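 further: 0% = DMSO alone and 100% = 87 µM carbachol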
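Material – zebrafish TRPN1-YFP in HEK293 cells · Doses – 3 µM single point · Schedule – dye 1 h 37 °C plus 30 min RT · Signal – Fluo-8 calcium fluorescence, excitation 470-495 nm, emission 515-575 nm · Read-out – % activation versus carbachol response · Control set – carbachol high, DMSO low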
Starred values were filed as active, the others as inactive; . = not tested or not shown. A selection: hits, their analogues and other compounds. The true share with any hit is near 0.58%.

SMILES	OXTR potentiator	V1aR counter	OXTR agonist	TRPML3 agonist	zfTRPN1 agonist
O=C(N/N=C/c1ccc(O)cc1)c1ccc(COc2cc(Cl)ccc2Cl)o1	-23.1	33.2*	32.7*	10.5	23.6*
Cc1cc(C)c(O)c(NC(=S)NC(=O)Cc2ccccc2)c1	-19.8	28.6*	31.1*	.	.
Cc1cc2nc(/C(C#N)=C\c3ccc(-c4ccccc4C(=O)O)o3)[nH]c2cc1C	-4.8	8.6	7.1	.	.
O=C(Cc1cccc(C(F)(F)F)c1)NCc1cccnc1	-3.4	-0.1	-0.1	.	.
Cc1onc(-c2ccccc2)c1C(=O)NNC(=O)c1ccccc1	-0.6	0.0	-0.6	.	.
Cc1ccc2nc(/C(C#N)=C/c3ccc(-c4ccccc4C(=O)O)o3)[nH]c2c1	-23.1	26.8*	39.5*	.	.
CCCC(C(=O)Nc1ccc(S(=O)(=O)N2CCOCC2)cc1)c1ccccc1 (configuration not stated)	-15.9	20.5*	28.1*	.	.
NC(=O)c1ccccc1NC(=O)c1ccccc1Cl	0.0	-0.1	1.2	0.5	-0.5
Cc1ccc(C(C)(C)C)c(SCC(=O)Nc2nnc(C)s2)c1	1.0	0.3	-0.6	.	.
CCc1ccc(O)c(N=Cc2cccc(C)c2O)c1	-8.4	-0.8	0.0	-0.2	0.8
CCOc1cc(NC(=S)Nc2ccccc2)c(OCC)cc1NC(=O)c1ccccc1	-7.8	-0.5	-1.6	76.7*	-0.4
O=C1c2cccc3c(O)ccc(c23)C(=O)N1Cc1ccccc1	-22.4	344.6*	302.2*	120.4*	146.2*
O=C1c2ccccc2-c2onc3ccc(NCCCn4ccnc4)c1c23	-11.4	44.8*	82.0*	-0.6	-1.0
COc1ccc(C(=O)/C=C/c2ccc(N(C)C)cc2)c(OC)c1	-23.2	153.8*	135.2*	20.0*	43.9*
COc1ccc(NC(=O)CSCC(=O)N(C)CCOc2ccc(Cl)cc2)cc1	-8.8	2.0	-1.2	.	.
CC1CCN(C(=O)CCC(=O)Nc2nnc(C3CCCCC3)s2)CC1	-6.1	3.4	0.5	.	.
CC[n+]1c(/C=C2\Sc3ccccc3N2C)ccc2cccc(C)c21	.	.	.	17.9*	41.7*
COc1ccc(C(=O)N2CCC3(CC2)NCCc2[nH]cnc23)cc1OC	-5.0	0.1	-0.3	.	.
Cn1c2ccccc2c(=O)c2c(=O)n(C3CCCCC3)c(-c3ccco3)nc21	-3.3	28.6*	16.5	0.5	2.6
CCC(C)Oc1nc2c(c(=O)n(C)c(=O)n2C)n1C (configuration not stated)	-13.3	0.0	-0.8	0.1	-0.1
Nc1nc(Nc2cccc(F)c2)nc(NCCO)c1[N+](=O)[O-]	12.2*	-1.3	-2.5	-0.5	-1.1
COCc1nnc(SCC(=O)NCc2ccccc2)n1-c1ccccc1	-3.4	1.6	0.3	-0.6	24.8*
O=C(O)c1cccc(-c2ccc(/C=N/Nc3ccc([N+](=O)[O-])cc3)o2)c1	-9.3	33.5*	26.4*	10.9	23.7*
Cc1cccc(CSC(Nc2ccc(F)cc2)=C(C#N)C#N)c1	-6.6	9.6	18.4	18.8*	25.8*
O=C1SCCC1NS(=O)(=O)c1ccc([N+](=O)[O-])cc1 (configuration not stated)	25.7*	1.6	0.8	.	.
SMILES	OXTR potentiator	V1aR counter	OXTR agonist	TRPML3 agonist	zfTRPN1 agonist
Cc1ccc(N/N=C(\C#N)C(N)=S)cc1C	-32.9	14.4	17.1	13.3*	24.2*
CC(=O)N[C@@H](C)c1nc2ccccc2n1CCCN1CCN(c2nc(-c3ccc(C)cc3)cs2)CC1	-15.5	-1.8	-2.2	.	.
CC(C)CSC1=NSC2=NC(=O)/C(=C\c3coc4ccccc4c3=O)C(=N)N12	-21.4	43.2*	120.8*	12.9*	21.4*
CCOCCCNc1nc2c(C)cccn2c(=O)c1/C=C1\SC(=S)N(CC(C)C)C1=O	-13.6	1.4	1.3	0.5	0.3
CN1/C(=C\C=C2/SC(=S)NC2=O)C(C)(C)c2ccccc21	-18.2	100.0*	123.0*	19.4*	32.8*
COc1ccc(S(=O)(=O)N2CCC(C(=O)N[C@H](C(=O)N3CCCCCC3)C(C)C)CC2)cc1	-4.8	0.5	-0.1	.	.
N#CC1(NC(=O)CN2C(=O)NC(c3ccccc3)(c3ccccc3)C2=O)CCCC1	5.3	0.7	1.2	.	.
COc1ccc(NS(=O)(=O)c2ccc(C(=O)N3CCCCCC3)cc2)cc1	-12.4	24.1*	26.9*	.	.
CCN1C(=O)c2cccc3c(N)ccc(c23)C1=O	-10.1	104.3*	76.6*	.	.
Cc1ccc(N2C(=O)c3cccc4c(N)ccc(c34)C2=O)c2cccnc12	-33.6	139.2*	132.9*	28.1*	181.5*
CCOC(=O)/C(=C/C=C1\Sc2cc(C)c(C)cc2N1CC)C(C)=O	.	.	.	20.8*	31.1*
Cc1cc(C)nc(/N=C(\N)Nc2ccc(OCCC(C)C)cc2)n1	-25.2	48.0*	49.7*	.	.
CC(SCc1ccccc1)C(=O)Nc1ccc(F)cc1 (configuration not stated)	-4.2	0.0	-2.7	-0.7	-3.1
CCCc1nnc(NC(=O)Cn2c(=O)oc3cc(Br)ccc32)s1	-12.9	32.3*	33.6*	2.4	0.1
COc1ccc(S(=O)(=O)NCC(=O)NCc2cc(=O)n(C)c(=O)n2C)cc1C	7.4	-0.6	-0.7	.	.
O=C(Nc1ccc(C(=O)NCCCN2CCN(c3ccc(F)cc3)CC2)cc1)C1=CSCCO1	-14.7	25.7*	29.3*	.	.
COc1ccc(/C=C2\SC(=S)N(CCC(=O)N3CCCCC3)C2=O)cc1	-1.0	-0.3	0.2	.	.
CCOCc1cc(CN2CCCC(CNC(=O)c3ccco3)C2)ccc1OC (configuration not stated)	-3.1	0.5	0.7	.	.
Nc1nc(N)nc(-c2cccc(Cl)c2)n1	-0.9	0.2	0.6	.	.
CC1=NN(c2ccccc2)C(=O)/C1=C\C=C1\N(C)c2ccccc2C1(C)C	-13.3	36.4*	31.3*	5.0	15.2
O=C(Nc1ccc(Cl)cc1)Nc1cccc2nsnc12	-22.4	4.5	3.7	4.5	8.4
